Data: article PMC9075791 (RSC Advances, 2019)

Legend:
[1] = Cell-free aggregation assay; type: physicochemical; settings: for Detected CAC: critical aggregation concentration, 1× HBSS, 20 mM HEPES, pH 7.2; for aggregator / non-aggregator in aggregation assay: real time dose responses
Outline: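 Assay buffer (1× HBSS, 20 mM HEPES, pH 7.2) was equilibrated in wells of the RWG reader for 1 h. After a 2 min baseline, a compound dilution series (from DMSO stocks, maximum 1‰ final DMSO) was added and wavelength shift was recorded for 1 h. A DMSO range set the background. Responses at a fixed time were plotted against concentration to give the CAC. Each assay was run at least three times.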

[2] = test system: HT-29 cells; assay: DMR agonism assay; type: cell-based, Human
Outline: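 HT-29 cells were grown in McCoy's 5A with 10% FBS at 37 °C/5% CO2. They were seeded on RWG biosensor plates for ~24 h to form a monolayer, washed, and held 1 h in HBSS/20 mM HEPES pH 7.2, or in the same buffer with tween-80 for detergent runs. After a 2 min baseline, test compound was added and DMR was monitored for 1 h. The background-corrected maximal amplitude was used. Two independent runs, each at least in duplicate (n = 4).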

[3] = biological target: Muscarinic M3 receptor (Homo sapiens, UniProt P20309); assay: DMR desensitization assay, M3; type: cell-based; settings: HT-29 cells; active compounds at concentrations above 50 μM
[4] = cited from earlier work

Sequence of Muscarinic M3 receptor (P20309 whole entry): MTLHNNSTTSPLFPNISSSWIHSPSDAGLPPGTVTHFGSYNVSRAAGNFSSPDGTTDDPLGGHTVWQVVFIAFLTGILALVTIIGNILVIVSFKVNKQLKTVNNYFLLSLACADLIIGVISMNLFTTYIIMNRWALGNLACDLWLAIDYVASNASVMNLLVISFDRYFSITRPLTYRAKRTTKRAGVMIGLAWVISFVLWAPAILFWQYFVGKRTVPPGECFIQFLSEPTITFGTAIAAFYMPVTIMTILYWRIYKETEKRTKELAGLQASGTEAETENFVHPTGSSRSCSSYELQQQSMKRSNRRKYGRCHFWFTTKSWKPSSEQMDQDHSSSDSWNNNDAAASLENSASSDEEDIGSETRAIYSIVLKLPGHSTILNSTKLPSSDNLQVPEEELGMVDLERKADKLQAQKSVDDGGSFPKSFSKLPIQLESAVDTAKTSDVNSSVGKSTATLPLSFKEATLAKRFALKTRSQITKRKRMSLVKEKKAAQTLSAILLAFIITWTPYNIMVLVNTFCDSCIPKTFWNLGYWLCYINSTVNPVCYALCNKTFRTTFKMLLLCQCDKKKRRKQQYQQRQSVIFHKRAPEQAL

SMILES | Detected CAC [1] | aggregator / non-aggregator in aggregation assay [1] | DMR response (in words) ([2]; to its solubility limit) | inhibition of the DMR response of acetylcholine against muscarinic M3 receptor [3] | Literature CAC detected by DLS [4] | DMR response ([2]; at 100 μM)
COc1cc(/C=C/C(=O)CC(=O)/C=C/c2ccc(O)c(OC)c2)ccc1O [Curcumin] | 9.6 µM | aggregator | barely triggered any cellular mass redistributions | did not inhibit | 17 ([ref. 16]) μM | 
O=c1c(-c2ccc(O)cc2)coc2cc(O)cc(O)c12 [Genistein] | 42.8 µM |  |  |  | <75 ([ref. 12]) μM | 
O=c1cc(-c2ccc(O)c(O)c2)oc2cc(O)cc(O)c12 [Luteolin] | 1.6 µM |  |  |  | <50 ([ref. 12]) μM | 

Now from value to compound, other results behind:

Detected CAC [1] | aggregator / non-aggregator in aggregation assay [1] | SMILES | DMR response (in words) ([2]; to its solubility limit) | inhibition of the DMR response of acetylcholine against muscarinic M3 receptor [3] | Literature CAC detected by DLS [4] | DMR response ([2]; at 100 μM)
 | non-aggregator | O=C(O)c1cccnc1 [Nicotinic acid] |  |  |  | 
Undetected |  | COc1cc(O)c2c(c1)C(=O)c1cc(C)cc(O)c1C2=O [Physcion] |  |  | 0.32 ([ref. 16]) μM | 
5.7 µM |  | O=c1c(O)c(-c2ccc(O)c(O)c2)oc2cc(O)cc(O)c12 [Quercetin] |  | false inhibited |  | less than 100 pm
25.2 µM |  | COc1cc(C2Oc3cc([C@H]4Oc5cc(O)cc(O)c5C(=O)[C@@H]4O)ccc3OC2CO)ccc1O (some centres unmarked) [Silybin] |  |  | 0.47 ([ref. 16]) μM | 
